Reference: ChEMBL document CHEMBL4627290, “Synthesis and biological evaluation of chepraecoxin A derivatives as α-glucosidase inhibitors” (Bioorg Med Chem Lett, 2020)

Assays:
[1] = Potency index, ratio of chepraecoxinA IC50 to test compound IC50 for inhibition of alpha-glucosidase (unknown origin); conditions: Homo sapiens
[2] = Inhibition of alpha-glucosidase (unknown origin); set-up: species or system Homo sapiens
How it was run: (§1)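 Single-point screen at 500 μM inhibitor, with acarbose as positive control. Derivatives exceeding 50% inhibition were taken on to a dose-response series at several concentrations to derive IC50. Values are mean ± SD, n = 3.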

[3] = Inhibition of alpha-glucosidase (unknown origin) at 500 uM relative to control; conditions: Homo sapiens; how it was run: as §1
[4] = Non-competitve inhibition of alpha-glucosidase (unknown origin) by Dixon-plot analysis; set-up: species or system Homo sapiens
How it was run: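 Kinetic study run at varied substrate concentrations. Inhibition type was assigned from a Lineweaver-Burk plot (Vm and Km compared), and the inhibition constant Ki was read from a Dixon plot.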

SMILES	Ratio IC50 [1]	IC50 [2] [µM]	inhibition [3] [%]	Ki [4] [µM]
C[C@H]1C[C@@]23CC[C@H]4[C@@](C)([C@@H](OC(=O)/C=C/c5ccccc5)CC[C@@]4(C)C(=O)O)[C@@H]2CC[C@H]1C3	17	17.1	–	–
C[C@H]1O[C@H](O[C@H]2[C@H](O)[C@@H](O)[C@@H](O[C@H]3[C@H](O)[C@@H](O)C(O)O[C@@H]3CO)O[C@@H]2CO)[C@H](O)[C@@H](O)[C@@H]1N[C@H]1C=C(CO)[C@@H](O)[C@H](O)[C@H]1O (stereo not given in full) [ACARBOSE]	–	130	79.8	–
C[C@H]1C[C@@]23CC[C@H]4[C@@](C)([C@@H](OC(=O)CCC(=O)O)CC[C@@]4(C)C(=O)O)[C@@H]2CC[C@H]1C3	–	–	17.8	–
CC(=O)O[C@H]1CC[C@@](C)(C(=O)O)[C@H]2CC[C@@]34C[C@H](CC[C@H]3[C@]12C)[C@@H](C)C4	2	146	98.4	–
C=C1C[C@@]23CC[C@H]4[C@@](C)(/C(=N/O)CC[C@@]4(C)C(=O)O)[C@@H]2CC[C@H]1C3	–	330	77.2	–
CC(=O)O[C@H]1CC[C@@](C)(C(=O)O)[C@H]2CC[C@]34CC(=O)[C@@H](CC[C@H]3[C@]12C)C4	–	262	78.8	–
CCCCC/C=C/C(=O)O[C@H]1CC[C@@](C)(C(=O)O)[C@H]2CC[C@@]34C[C@H](CC[C@H]3[C@]12C)[C@@H](C)C4	17	16.9	91.8	–
C[C@H]1C[C@@]23CC[C@H]4[C@@](C)([C@@H](OC(=O)c5cccnc5)CC[C@@]4(C)C(=O)O)[C@@H]2CC[C@H]1C3	–	71.4	93	–
CCCCCCCCCCCCCCCCCC(=O)O[C@H]1CC[C@@](C)(C(=O)O)[C@H]2CC[C@@]34C[C@H](CC[C@H]3[C@]12C)[C@@H](C)C4	–	32	94.2	–
C=C1C(=O)[C@@]23CC[C@H]4[C@@](C)([C@@H](OC(C)=O)CC[C@@]4(C)C(=O)O)[C@@H]2CC[C@H]1C3	–	–	18.6	–
C[C@H]1C[C@@]23CC[C@H]4[C@@](C)(C(=O)CC[C@@]4(C)C(=O)O)[C@@H]2CC[C@H]1C3	–	–	13.2	–
C=C1C[C@@]23CC[C@H]4[C@@](C)([C@@H](OC(C)=O)CC[C@@]4(C)C(=O)O)[C@@H]2CC[C@H]1C3	–	274	95	–
CCCCCCCC(=O)O[C@H]1CC[C@@](C)(C(=O)O)[C@H]2CC[C@@]34C[C@H](CC[C@H]3[C@]12C)[C@@H](C)C4	–	22.8	95.5	–
COC(=O)[C@]1(C)CC[C@H](OC(C)=O)[C@@]2(C)[C@@H]3CC[C@H]4C[C@@]3(CC[C@@H]21)C[C@@H]4C	–	–	11.4	–
CC(=O)O[C@H]1CC[C@@](C)(C(=O)O)[C@H]2CC[C@@]34C[C@H](CC[C@H]3[C@]12C)[C@@](O)(CO)C4	–	–	7.5	–
CCCC(=O)O[C@H]1CC[C@@](C)(C(=O)O)[C@H]2CC[C@@]34C[C@H](CC[C@H]3[C@]12C)[C@@H](C)C4	–	48.4	98	–
C[C@H]1C[C@@]23CC[C@H]4[C@@](C)([C@@H](OC(=O)C5CCCCC5)CC[C@@]4(C)C(=O)O)[C@@H]2CC[C@H]1C3	17	16.1	–	19.4
C=C1C[C@@]23CC[C@H]4[C@](C)([C@@H]2CC[C@H]1C3)[C@@H](O)CC[C@@]4(C)C(=O)O	–	538	52	–
C[C@H]1C[C@@]23CC[C@H]4[C@@](C)([C@@H](OC(=O)c5ccccc5)CC[C@@]4(C)C(=O)O)[C@@H]2CC[C@H]1C3	–	45.4	–	–
C=C1C[C@@]23CC[C@H]4[C@@](C)([C@@H](OC(C)=O)CC[C@@]4(C)C(=O)OC)[C@@H]2CC[C@H]1C3	–	–	45.4	–
C=C1[C@H]2CC[C@@H]3[C@@](CC[C@H]4[C@@]3(C)[C@@H](OC(C)=O)CC[C@@]4(C)C(=O)O)(C2)[C@H]1O	–	–	22.1	–
C[C@H]1C[C@@]23CC[C@H]4[C@](C)([C@@H]2CC[C@H]1C3)[C@@H](O)CC[C@@]4(C)C(=O)O	–	–	17.3	–
C=C1C[C@@]23CC[C@H]4[C@@](C)(C(=O)CC[C@@]4(C)C(=O)O)[C@@H]2CC[C@H]1C3	–	–	19.4	–
CC(=O)O[C@H]1CC[C@@](C)(C(=O)O)[C@H]2CC[C@@]34C[C@H](CC[C@H]3[C@]12C)[C@@]1(CO1)C4	–	–	9.6	–
